For assay [1], the system named is RAW264.7. The assay is described as follows: Activation of Nrf2/HO-1 signalling pathway in mouse RAW264.7 cells assessed as increase in Nrf2 nuclear translocation at 0.5 to 2 uM preincubated for 1 hr followed by LPS stimulation and measured after 6 hrs by DAPI staining based fluorescence microscopic analysis. The format is cell-based. Conditions: filed as activator, dose 0.5-2 µM, time 7.0 hrs. The procedure, abridged: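 Cells grown on glass coverslips, treated 1 h, then LPS 0.5 µg/mL for 6 h. Fixed in 4% paraformaldehyde 20 min at room temperature, blocked 1 h in TBS with 0.1% Triton X-100 and 5% BSA. Stained with anti-Nrf2 and FITC anti-rabbit IgG, nuclei with DAPI. Imaged by inverted fluorescence microscope.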

Assay [2] concerns RAW264.7. Briefly: Cytotoxicity against mouse RAW264.7 cells assessed as reduction in cell viability incubated for 24 hrs in absence of LPS by MTT assay. The format is cell-based. The settings on record: RAW264.7, 24 h.
The subject of assay [3] is Rattus norvegicus. The assay is described as follows: Antiarthritic activity in Sprague-Dawley rat model of arthritis assessed as reduction in CFA-induced synovial hyperplasia at 20 mg/kg, ig administered daily for 28 days starting from 14 days post-immunization and measured every 3 days by H and E staining based histopathological analysis. The format is functional, organism-based. The settings on record: time 28.0 day. The procedure, abridged: (§1)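 AA rats (male SD, CFA intradermal into right hind paw) dosed intragastrically once daily at 20 or 40 mg/kg from day 14 to day 28. Killed after 29 days. Ankle joints fixed in 4% neutral buffered paraformaldehyde, decalcified in 10% EDTA, sectioned and H&E stained. Scored for synovial hyperplasia, inflammatory cell infiltration and cartilage destruction.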

Assay [4] has as its system RAW264.7. Briefly: Cytotoxicity against mouse RAW264.7 cells assessed as reduction in cell viability incubated for 24 hrs in presence of LPS by MTT assay. The assay is classed as cell-based. The settings on record: RAW264.7, 24 h.
Assay [5] relates to RAW264.7. Briefly: Antiinflammatory activity in mouse RAW264.7 cells assessed as inhibition of LPS-induced nitric oxide production at 10 uM preincubated for 1 hr followed by LPS stimulation and measured after 24 hrs by Griess reagent-based assay relative to control. The assay is classed as functional. Conditions: time 25 hrs. A digest of the protocol: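 RAW264.7 cells (7 × 10^4/well, used 24 h after seeding) in DMEM with 10% heat-inactivated FBS, 37 °C, 5% CO2. Pretreated 1 h with compound (10 µM screen; 0.625–10 µM dose series), then LPS 0.5 µg/mL for 24 h. Supernatant mixed 1:1 with Griess reagent, 15 min at room temperature, absorbance read at […].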

The subject of assay [6] is RAW264.7. Briefly: Inhibition of MAPK signalling activation in mouse RAW264.7 cells assessed as reduction in LPS-induced JNK phosphorylation at 0.5 to 2 uM preincubated for 1 hr followed by LPS stimulation by Western blotting analysis. Conditions: dose 0.5-2 µM, TDE = time-dependent effect. The format is cell-based. A digest of the protocol: (§2)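 Pretreatment 1 h with 0.5–2 µM, then LPS 0.5 µg/mL for 30 min. p-IκB, IκB, p-p65, p65, ERK, JNK, p38 and their phosphorylated forms, plus β-actin, detected by Western blot (RIPA lysis, SDS-PAGE, PVDF, primary 16 h at 4 °C, HRP secondary 1:5000, ECL).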

Assay [7] deals with Rattus norvegicus. Briefly: Antiarthritic activity in Sprague-Dawley rat model of arthritis assessed as reduction in CFA-induced cartilage destruction at 40 mg/kg, ig […] and measured every 3 days by H and E staining based histopathological analysis. The assay is classed as functional, organism-based.
Assay [8] concerns RAW264.7. Briefly: Inhibition of NF-kappaB activation in mouse RAW264.7 cells assessed as reduction in LPS-induced p65 phosphorylation at 0.5 to 2 uM preincubated for 1 hr followed by LPS stimulation and measured after 30 mins by Western blotting analysis. The assay is classed as cell-based. Conditions: dose 0.5-2 µM, time 90.0 min. A digest of the protocol:
as §2

Assay [9] relates to RAW264.7. Briefly: Inhibition of LPS-induced ROS generation in mouse RAW264.7 cells at 0.5 to 2 uM preincubated for 1 hr followed by LPS stimulation and measured after 6 hrs by DCFH-DA staining based flow cytometry analysis. The format is functional, cell-based. Conditions: dose 0.5-2 µM, time 7.0 hrs. The procedure, abridged:
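RAW264.7 cells (1.5 × 10^6/well, grown 24 h) pretreated 1 h with 0.5, 1, 2 µM, then LPS 0.5 µg/mL for 6 h. Loaded with DCFH-DA 30 min at 37 °C, washed three times with cold serum-free medium or PBS. Intracellular ROS read by flow cytometry.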

Assay [10] deals with Rattus norvegicus. The assay is described as follows: Antiarthritic activity in Sprague-Dawley rat model of arthritis assessed as reduction in CFA-induced inflammatory cell infiltration at 20 mg/kg, ig administered daily for 28 days starting from 14 days post-immunization and measured every 3 days by H and E staining based histopathological analysis. The format is functional, organism-based. The settings on record: time 28.0 day. The procedure, abridged: as §1

In assay [11] the test system is RAW264.7. The assay is described as follows: Activation of Nrf2/HO-1 signalling pathway in mouse RAW264.7 cells assessed as inhibition of LPS-induced NO production at 2 uM preincubated for 1 hr in presence of NAC followed by LPS stimulation and measured after 24 hrs by Griess reagent-based assay. The format is cell-based. The settings on record: time 25.0 hrs. The procedure, abridged:
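Cells pretreated 1 h with or without NAC 5 mM alongside 2 µM compound, then LPS 0.5 µg/mL for 24 h. Medium NO measured by Griess reagent. Means ± SD of three independent experiments.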

The subject of assay [12] is RAW264.7. The assay is described as follows: Activation of Nrf2/HO-1 signalling pathway in mouse RAW264.7 cells assessed as increase in nuclear Nrf2 protein expression at 0.5 to 2 uM preincubated for 1 hr followed by LPS stimulation and measured after 24 hrs by Western blotting analysis. The format is cell-based. Conditions: filed as activator, dose 0.5-2 µM, time 25.0 hrs. The procedure, abridged: (§3)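 RAW264.7 cells (2 × 10^6/well, grown 24 h) pretreated 1 h with 0.5, 1, 2 µM, then LPS 0.5 µg/mL for 24 h. Lysed in RIPA with PMSF and phosphatase inhibitors, SDS-PAGE, PVDF transfer. Primary antibodies (anti-Nrf2 or anti-HO-1) 16 h at 4 °C, HRP secondary 1:5000 1 h at room temperature, ECL detection. β-actin used for normalization.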

Assay [13] concerns RAW264.7. Briefly: Anti-inflammatory activity in mouse RAW264.7 cells assessed as inhibition of LPS-induced COX-2 protein expression preincubated for 1 hr followed by LPS stimulation and measured after 24 hrs by Western blot analysis. The assay is classed as functional, cell-based. The settings on record: dose 0.5-2 µM, time 25.0 hrs. The procedure, abridged: (§4)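 Cells pretreated 1 h with 0.5, 1, 2 µM, then LPS 0.5 µg/mL for 24 h. iNOS, COX-2 and β-actin detected by Western blot (RIPA lysis, PVDF, primary 16 h at 4 °C, HRP secondary, ECL). Blots representative of three separate experiments.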

Assay [14] deals with RAW264.7. The assay is described as follows: Activation of Nrf2/HO-1 signalling pathway in mouse RAW264.7 cells assessed as increase in HO-1 protein expression at 0.5 to 2 uM preincubated for 1 hr followed by LPS stimulation and measured after 24 hrs by Western blotting analysis. The format is cell-based. Conditions: filed as activator, dose 0.5-2 µM, time 25.0 hrs. The procedure, abridged: as §3

In assay [15] the test system is RAW264.7. The assay is described as follows: Inhibition of NF-kappaB activation in mouse RAW264.7 cells assessed as reduction in LPS-induced p65 nuclear translocation at 0.5 to 2 uM preincubated for 1 hr followed by LPS stimulation and measured after 30 mins by Western blotting analysis. The assay is classed as cell-based. Conditions: dose 0.5-2 µM, time 90.0 min.

Assay [16] concerns RAW264.7. Briefly: Anti-inflammatory activity in mouse RAW264.7 cells assessed as inhibition of LPS-induced iNOS protein expression preincubated for 1 hr followed by LPS stimulation and measured after 24 hrs by Western blot analysis. The assay is classed as functional, cell-based. Conditions: dose 0.5-2 µM, time 25.0 hrs. A digest of the protocol:
as §4

Assay [17] has as its system RAW264.7. Briefly: Antiinflammatory activity in mouse RAW264.7 cells assessed as inhibition of LPS-induced nitric oxide production preincubated for 1 hr followed by LPS stimulation and measured after 24 hrs by Griess reagent-based assay. The format is functional, cell-based.

Calls of active or inactive are those of the source. The rule behind the calls is not given here.

With `COc1cc(OC)c2c(c1)C(C(O)c1ccc(OCc3ccc(F)cc3)cc1)OC2=O` (configuration not stated), the result in [1], in assay [3], in assay [7], in [10], in assay [12] and in [14] was Active. In addition, the IC50 in assay [2] was greater than 40 µM; in assay [4] it was greater than 40 µM; in assay [17], 0.76 µM. In assay [5], the inhibition at 10 µM amounted to 95.2%. For the same molecule, the inhibition entry in assay [6] is “Tde”; in [13], “Dose-dependent effect”; in assay [16] it was “Dose-dependent effect”. Moreover, the inhibition entry in assay [8] and in assay [15] was “Active” in each case. The inhibition result in assay [9] is “inactive”. In assay [11], the result was inactive.

The record behind these values is ChEMBL document CHEMBL4765431, “Novel phthalide derivatives: Synthesis and anti-inflammatory activity in vitro and in vivo” (Eur J Med Chem, 2020).
